Measured values: publication PMC9305226 (Clinical Pharmacology in Drug Development, 2022)

Experiments:
Format in all cases: in vivo, human
[1] = Plasma insulin lispro pharmacokinetics after a single subcutaneous dose; settings: for median tmax: healthy Japanese men, single s.c. 0.3 U/kg, plasma, n = 36
How it was run: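 Venous blood drawn into K-EDTA tubes predose, then every 15–60 min over the 10 h clamp. Samples centrifuged within 20 min; plasma held at –60 to –80°C. Analysis by LC-MS/MS specific for lispro over endogenous insulin: protein precipitation plus solid-phase extraction, bovine insulin internal standard, C18 gradient at 40°C. Calibration was 1/x2-weighted linear over 100–8000 pg/mL. Noncompartmental parameters; log-values by mixed model, ratios back-transformed.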

[2] = test system: healthy Japanese male subjects; assay: Safety and tolerability of single doses; settings: single s.c. 0.3 U/kg, healthy Japanese men; all TEAEs mild or moderate
[3] = test system: healthy Japanese male subjects; assay: 10-hour euglycemic clamp; settings: ratio of geometric means, linear mixed effects model, n = 36, 95%CI
How it was run: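 Randomized double-blind 2-period crossover, single s.c. 0.3 U/kg per period, 7–18 day washout. After ≥10 h overnight fast, baseline BG was the mean of readings at –30, –20, –10 and –1 min (clamp skipped if <70 mg/dL). BG measured every 1 min; 10% glucose infusion auto-adjusted to hold BG 5 mg/dL below baseline for 10 h. Body-weight-standardized GIR smoothed (LOESS, tension 0.06). Log-parameters analysed by mixed model (period, sequence, treatment fixed; subject random), back-transformed.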

[4] = ratio of geometric means, linear mixed effects model, n = 36, 90%CI

| Substance | median tmax [1] | Tolerability of single doses [2] | GIRmax, Mean Ratio SAR‐Lis/Ly‐Lis‐Jp, point estimate (95%CI) [3] | GIR‐AUC0‐10h, Mean Ratio SAR‐Lis/Ly‐Lis‐Jp, point estimate (95%CI) [3] | AUCinf, Mean Ratio SAR‐Lis/Ly‐Lis‐Jp, point estimate (90%CI) [1, 4] | AUClast, Mean Ratio SAR‐Lis/Ly‐Lis‐Jp, point estimate (90%CI) [1, 4] | Cmax, Mean Ratio SAR‐Lis/Ly‐Lis‐Jp, point estimate (90%CI) [1, 4] | t1/2z, Mean Ratio SAR‐Lis/Ly‐Lis‐Jp, point estimate (90%CI) [1, 4] |
| --- | --- | --- | --- | --- | --- | --- | --- | --- |
| insulin lispro [Ly‐Lis‐Jp, reference compound] | 1 h | well tolerated |  |  |  |  |  |  |
| insulin lispro [SAR‐Lis] | 1 h | well tolerated | 1.07 (1.00‐1.15) | 1.07 (0.99‐1.15) | 1.00 (0.97‐1.02) | 1.00 (0.97‐1.02) | 0.99 (0.93‐1.05) | 1.03 (0.96‐1.11) |
